In ChEMBL document CHEMBL3868627, “Radical scavenging and antibacterial activity of caffemides against gram positive, gram negative and clinical drug resistance bacteria” (Bioorg Med Chem Lett, 2016):

What was measured:
Pseudomonas aeruginosa [1] = test: Antibacterial activity against Pseudomonas aeruginosa PAO1 ATCC 15692 assessed as colony forming units at 200 ug/ml measured after 3 hr by serial dilution method (reference value: 141.66 +/- 7.5 10^8CFU); assay type: functional
Staphylococcus aureus [2] = test: Antibacterial activity against Staphylococcus aureus ATCC 25923 assessed as colony forming units at 10 ug/ml measured after 24 hrs by serial dilution method (reference value: 77.66 +/- 5.13 10^6CFU); assay type: functional
[3] = system: Mycolicibacterium smegmatis; test: Antibacterial activity against Mycobacterium smegmatis MC2 155 ATCC 700084 assessed as colony forming units at 500 ug/ml measured after 24 hrs by serial dilution method (reference value: 84 +/- 4.35 10^3CFU); assay type: functional
Outline: (§1)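 Bacteria were exposed to test compound over a range of µg/ml concentrations. Viable bacteria were counted by colony forming unit (CFU) assay at set time points (6 h and 24 h for M. smegmatis and S. aureus strains), and untreated bacteria served as the control. Percentage of population killed was calculated relative to the untreated control. Values are means ± S.D of three independent trials.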

[4] = system: Mycolicibacterium smegmatis; test: Bactericidal activity against Mycobacterium smegmatis MC2 155 ATCC 700084 at >200 ug/ml measured after 6 and 24 hrs by serial dilution method relative to control; assay type: functional; outline: as §1
Pseudomonas aeruginosa [5] = test: Antibacterial activity against Pseudomonas aeruginosa PAO1 ATCC 15692 assessed as colony forming units at 200 ug/ml measured after 1 hr by serial dilution method (reference value: 85.33 +/- 4.04 10^8CFU); assay type: functional
Staphylococcus aureus [6] = test: Antibacterial activity against Staphylococcus aureus ATCC 25923 assessed as colony forming units at 300 ug/ml measured after 6 hrs by serial dilution method (reference value: 65.66 +/- 3.51 10^6CFU); assay type: functional; outline: as §1
Staphylococcus aureus [7] = test: Antibacterial activity against Staphylococcus aureus ATCC 25923 assessed as colony forming units at 1 ug/ml measured after 6 hrs by serial dilution method (reference value: 65.66 +/- 3.51 10^6CFU); assay type: functional
Staphylococcus aureus [8] = test: Antibacterial activity against Staphylococcus aureus ATCC 25923 assessed as colony forming units at 500 ug/ml measured after 6 hrs by serial dilution method (reference value: 65.66 +/- 3.51 10^6CFU); assay type: functional; outline: as §1
Staphylococcus aureus [9] = test: Bactericidal activity against methicillin-resistant Staphylococcus aureus ATCC 43300 at 50 ug/ml measured after 24 hrs by serial dilution method relative to control; assay type: functional; outline: as §1
[10] = system: Mycolicibacterium smegmatis; test: Antibacterial activity against Mycobacterium smegmatis MC2 155 ATCC 700084 measured after 72 hrs by serial dilution method; assay type: functional
Pseudomonas aeruginosa [11] = test: Antibacterial activity against Pseudomonas aeruginosa PAO1 ATCC 15692 measured after 1 to 3 hrs by serial dilution method
Pseudomonas aeruginosa [12] = test: Antibacterial activity against Pseudomonas aeruginosa PAO1 ATCC 15692 assessed as colony forming units at 300 ug/ml measured after 3 hr by serial dilution method (reference value: 141.66 +/- 7.5 10^8CFU); assay type: functional
[13] = system: Mycolicibacterium smegmatis; test: Antibacterial activity against Mycobacterium smegmatis MC2 155 ATCC 700084 assessed as colony forming units at 200 ug/ml measured after 6 hrs by serial dilution method (reference value: 70 +/- 1.73 10^3CFU); assay type: functional; outline: as §1
[14] = system: Mycolicibacterium smegmatis; test: Bactericidal activity against Mycobacterium smegmatis MC2 155 ATCC 700084 at 50 ug/ml measured after 24 hrs by serial dilution method relative to control; assay type: functional; outline: as §1
Staphylococcus aureus [15] = test: Bactericidal activity against methicillin-resistant Staphylococcus aureus ATCC 43300 at >100 ug/ml measured after 6 and 24 hrs by serial dilution method relative to control; assay type: functional; outline: as §1
[16] = system: Mycolicibacterium smegmatis; test: Antibacterial activity against Mycobacterium smegmatis MC2 155 ATCC 700084 assessed as colony forming units at 50 ug/ml measured after 6 hrs by serial dilution method (reference value: 70 +/- 1.73 10^3CFU); assay type: functional; outline: as §1
[17] = system: Mycolicibacterium smegmatis; test: Antibacterial activity against Mycobacterium smegmatis MC2 155 ATCC 700084 assessed as colony forming units at 200 ug/ml measured after 24 hrs by serial dilution method (reference value: 84 +/- 4.35 10^3CFU); assay type: functional; outline: as §1
Pseudomonas aeruginosa [18] = test: Antibacterial activity against Pseudomonas aeruginosa PAO1 ATCC 15692 assessed as colony forming units at 1 ug/ml measured after 1 hr by serial dilution method (reference value: 85.33 +/- 4.04 10^8CFU); assay type: functional
Staphylococcus aureus [19] = test: Antibacterial activity against Staphylococcus aureus ATCC 25923 assessed as colony forming units at 500 ug/ml measured after 24 hrs by serial dilution method (reference value: 77.66 +/- 5.13 10^6CFU); assay type: functional
Staphylococcus aureus [20] = test: Antibacterial activity against Staphylococcus aureus ATCC 25923 assessed as colony forming units at 10 ug/ml measured after 6 hrs by serial dilution method (reference value: 65.66 +/- 3.51 10^6CFU); assay type: functional
[21] = system: Mycolicibacterium smegmatis; test: Antibacterial activity against Mycobacterium smegmatis MC2 155 ATCC 700084 assessed as colony forming units at 300 ug/ml measured after 24 hrs by serial dilution method (reference value: 84 +/- 4.35 10^3CFU); assay type: functional; outline: as §1
[22] = Antioxidant activity assessed as DPPH free radical scavenging activity measured after 30 mins by spectrophotometry; assay type: functional
Outline: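 DPPH radical scavenging in ethanolic solution with a final DPPH concentration of 100 µM. Absorbance read at 517 nm. Percent inhibition = (A control − A test)/A control, where the control is DPPH without sample. The inhibition-versus-concentration plot gives EC50, the concentration giving a 50% drop in absorbance. Mean ± S.D. of three independent trials.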

Pseudomonas aeruginosa [23] = test: Antibacterial activity against Pseudomonas aeruginosa PAO1 ATCC 15692 assessed as colony forming units at 50 ug/ml measured after 1 hr by serial dilution method (reference value: 85.33 +/- 4.04 10^8CFU); assay type: functional
Staphylococcus aureus [24] = test: Antibacterial activity against methicillin-resistant Staphylococcus aureus ATCC 43300 assessed as colony forming units at 10 ug/ml measured after 24 hrs by serial dilution method (reference value: 74 +/- 2 10^6CFU); assay type: functional; outline: as §1
Pseudomonas aeruginosa [25] = test: Antibacterial activity against Pseudomonas aeruginosa PAO1 ATCC 15692 assessed as colony forming units at 1 ug/ml measured after 3 hr by serial dilution method (reference value: 141.66 +/- 7.5 10^8CFU); assay type: functional
Staphylococcus aureus [26] = test: Antibacterial activity against methicillin-resistant Staphylococcus aureus ATCC 43300 assessed as colony forming units at 1 ug/ml measured after 24 hrs by serial dilution method (reference value: 74 +/- 2 10^6CFU); assay type: functional; outline: as §1
Staphylococcus aureus [27] = test: Antibacterial activity against Staphylococcus aureus ATCC 25923 assessed as colony forming units at 200 ug/ml measured after 24 hrs by serial dilution method (reference value: 77.66 +/- 5.13 10^6CFU); assay type: functional
Pseudomonas aeruginosa [28] = test: Antibacterial activity against Pseudomonas aeruginosa PAO1 ATCC 15692 assessed as colony forming units at 10 ug/ml measured after 3 hr by serial dilution method (reference value: 141.66 +/- 7.5 10^8CFU); assay type: functional

Cc1ccc(O)c(NC(=O)/C=C/c2ccc(O)c(O)c2)c1
Activity (Pseudomonas aeruginosa [1]): 38.33 ×10⁸ CFU
Activity (Staphylococcus aureus [2]): 63 ×10⁶ CFU
Activity [3]: 0 ×10³ CFU
Activity [4]: 100%
Activity (Pseudomonas aeruginosa [5]): 14 ×10⁸ CFU
Activity (Staphylococcus aureus [6]): 0 ×10⁶ CFU
Activity (Staphylococcus aureus [7]): 26.33 ×10⁶ CFU
Activity (Staphylococcus aureus [8]): 0 ×10⁶ CFU
Activity (Staphylococcus aureus [9]): 64.8%
Activity [10]: Dose-dependent effect
Activity (Pseudomonas aeruginosa [11]): Dose-dependent effect
Activity (Pseudomonas aeruginosa [12]): 0 ×10⁸ CFU
Activity [13]: 6.33 ×10³ CFU
Activity [14]: 45.6%
Activity (Staphylococcus aureus [15]): 100%
Activity [16]: 25.33 ×10³ CFU
Activity [17]: 15 ×10³ CFU
Activity (Pseudomonas aeruginosa [18]): 62 ×10⁸ CFU
Activity (Staphylococcus aureus [19]): 0 ×10⁶ CFU
Activity (Staphylococcus aureus [20]): 25.66 ×10⁶ CFU
Activity [21]: 0 ×10³ CFU
EC50 [22]: 6.57 µM
Activity (Pseudomonas aeruginosa [23]): 43 ×10⁸ CFU
Activity (Staphylococcus aureus [24]): 41.33 ×10⁶ CFU
Activity (Pseudomonas aeruginosa [25]): 126 ×10⁸ CFU
Activity (Staphylococcus aureus [26]): 54.33 ×10⁶ CFU
Activity (Staphylococcus aureus [27]): 0 ×10⁶ CFU
Activity (Pseudomonas aeruginosa [28]): 112 ×10⁸ CFU

O=C(/C=C/c1ccc(O)c(O)c1)Nc1ccccc1Nc1ccccc1
Activity (Pseudomonas aeruginosa [1]): 21.33 ×10⁸ CFU
Activity (Staphylococcus aureus [2]): 40 ×10⁶ CFU
Activity [3]: 0 ×10³ CFU
Activity [4]: 100%
Activity (Pseudomonas aeruginosa [5]): 10.66 ×10⁸ CFU
Activity (Staphylococcus aureus [6]): 0 ×10⁶ CFU
Activity (Staphylococcus aureus [7]): 42 ×10⁶ CFU
Activity (Staphylococcus aureus [8]): 0 ×10⁶ CFU
Activity (Staphylococcus aureus [9]): 61.2%
Activity [10]: Dose-dependent effect
Activity (Pseudomonas aeruginosa [11]): Dose-dependent effect
Activity (Pseudomonas aeruginosa [12]): 0 ×10⁸ CFU
Activity [13]: 15 ×10³ CFU
Activity [14]: 78.1%
Activity (Staphylococcus aureus [15]): 100%
Activity [16]: 33.66 ×10³ CFU
Activity [17]: 0 ×10³ CFU
Activity (Pseudomonas aeruginosa [18]): 61 ×10⁸ CFU
Activity (Staphylococcus aureus [19]): 0 ×10⁶ CFU
Activity (Staphylococcus aureus [20]): 40 ×10⁶ CFU
Activity [21]: 0 ×10³ CFU
EC50 [22]: 14.7 µM
Activity (Pseudomonas aeruginosa [23]): 35 ×10⁸ CFU
Activity (Staphylococcus aureus [24]): 41.66 ×10⁶ CFU
Activity (Pseudomonas aeruginosa [25]): 115.33 ×10⁸ CFU
Activity (Staphylococcus aureus [26]): 60 ×10⁶ CFU
Activity (Staphylococcus aureus [27]): 0 ×10⁶ CFU
Activity (Pseudomonas aeruginosa [28]): 91.66 ×10⁸ CFU
